Test results: ChEMBL document CHEMBL5223070, “Synthesis and optimisation of P3 substituted vinyl sulfone-based inhibitors as anti-trypanosomal agents” (Bioorg Med Chem, 2020)

What was measured:
[1] = Growth inhibition of human HaCaT cells incubated for 24 hrs by MTT assay; assay type: toxicity, cell-based
Summary of the method: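 HaCaT cells (mycoplasma-tested) in DMEM with 10% fetal calf serum, seeded at 1x10⁵ cells/mL for 24 h, washed with PBS and then exposed to compound for 24 h. Controls were 0.1% v/v Triton X-100 and untreated cells. MTT (0.5 mg/mL) added for 3 h, formazan dissolved in DMSO and read at 590 nm. GI50 from log(inhibitor) vs normalised response. Triplicate wells, repeated on three separate days.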

[2] = test system: HaCaT; assay: Growth inhibition of human HaCaT cells assessed as LDH release at 100 uM incubated for 24 hrs by MTT assay; assay type: toxicity, cell-based
Summary of the method: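 HaCaT keratinocytes in DMEM with 10% fetal calf serum, seeded at 1x10⁵ cells/mL and grown 24 h. After a PBS wash, cells were exposed 24 h to compound at final 100 μM (from 10 mM DMSO stock, diluted in medium). Medium was then assayed for LDH release at 490/680 nm. Normalised to untreated cells and to lysis buffer (maximum release) as % cytotoxicity. Triplicate wells, three independent experiments.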

[3] = test system: Trypanosoma brucei brucei; assay: Antitrypanosomal activity against Trypanosoma brucei brucei MIT measured after 6 hrs by Alamar blue cell viability assay; assay type: functional, organism-based
Summary of the method: (§1)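 Bloodstream-form T. b. brucei MITat1.1 kept in log phase in antibiotic-free HMI-9 with 10% heat-inactivated FBS, 37 °C, 5% CO2. Seeded at 2 × 10⁵ cells/mL with 5 μM–100 pM compound or DMSO alone. Alamar Blue added at 6 h, total incubation 24 h. Absorbance read at 540 and 595 nm. Triplicate. EC50 by four-parameter variable-slope nonlinear regression.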

[4] = test system: Trypanosoma brucei brucei; assay: Antitrypanosomal activity against Trypanosoma brucei brucei assessed as reduction in survival; assay type: functional, organism-based; summary of the method: as §1
[5] = test system: HaCaT; assay: Growth inhibition of human HaCaT cells assessed as reduction in cell viability at above 10 uM incubated for 24 hrs by MTT assay

Structure (SMILES)	EC50 [3] [nM]	GI50 at 24 h [1] [nM]	growth inhibition (GI) [2]	IC50 [4] [nM]	growth inhibition (GI) [5]
CN1CCN(C(=O)N[C@@H](Cc2ccccc2)C(=O)N[C@H](/C=C/S(=O)(=O)c2ccccc2)CCCCNS(=O)(=O)c2cccc3ccccc23)CC1	1190	28700	Not Determined(Insoluble)	1180	Toxic
O=C(N[C@@H](Cc1ccccc1)C(=O)N[C@H](/C=C/S(=O)(=O)c1ccccc1)CCCCNS(=O)(=O)c1cccc2ccccc12)OCc1ccccc1	740	–	–	–	–
Cc1ccc(S(=O)(=O)N[C@@H](Cc2ccccc2)C(=O)N[C@H](/C=C/S(=O)(=O)c2ccccc2)CCCCNS(=O)(=O)c2cccc3ccccc23)cc1	990	–	–	–	–
O=C1N[C@@H](CCCCNS(=O)(=O)c2cccc3ccccc23)[C@@H](CS(=O)(=O)c2ccccc2)N[C@H]1Cc1ccccc1	> 5000	–	–	–	–
N[C@@H](Cc1ccccc1)C(=O)N[C@H](/C=C/S(=O)(=O)c1ccccc1)CCCCNS(=O)(=O)c1cccc2ccccc12	3430	–	–	–	–
O=C(N[C@H](/C=C/S(=O)(=O)c1ccccc1)CCCCNS(=O)(=O)c1cccc2ccccc12)[C@H](Cc1ccccc1)NC(=O)N1CCOCC1	900	–	–	–	–
CCCCCCc1cn([C@@H](Cc2ccccc2)C(=O)N[C@H](/C=C/S(=O)(=O)c2ccccc2)CCCCNS(=O)(=O)c2cccc3ccccc23)nn1	1050	–	–	–	–
CC(C)(C)NC(=O)N[C@@H](Cc1ccccc1)C(=O)N[C@H](/C=C/S(=O)(=O)c1ccccc1)CCCCNS(=O)(=O)c1cccc2ccccc12	> 5000	–	–	–	–
O=C(Cc1ccc2c(c1)OCO2)N[C@@H](Cc1ccccc1)C(=O)N[C@H](/C=C/S(=O)(=O)c1ccccc1)CCCCNS(=O)(=O)c1cccc2ccccc12	800	–	–	–	–
O=C(N[C@H](/C=C/S(=O)(=O)c1ccccc1)CCCCNS(=O)(=O)c1cccc2ccccc12)[C@H](Cc1ccccc1)n1cc(-c2ccccc2)nn1	1120	–	–	–	–
[N-]=[N+]=N[C@@H](Cc1ccccc1)C(=O)N[C@H](/C=C/S(=O)(=O)c1ccccc1)CCCCNS(=O)(=O)c1cccc2ccccc12	> 5000	–	–	–	–

Stronger by EC50 [3], values ahead:

EC50 [3] [nM]	Structure (SMILES)	GI50 at 24 h [1] [nM]	growth inhibition (GI) [2]	IC50 [4] [nM]	growth inhibition (GI) [5]
220	O=C(N[C@H](/C=C/S(=O)(=O)c1ccccc1)CCCCNS(=O)(=O)c1cccc2ccccc12)[C@H](Cc1ccccc1)NC(=S)Nc1ccc(C(F)(F)F)cc1	–	Not Determined(Insoluble)	220	Toxic
390	COc1cc(Br)c(S(=O)(=O)NCCCC[C@@H](/C=C/S(=O)(=O)c2ccccc2)NC(=O)[C@H](Cc2ccccc2)NC(=S)Nc2ccc(C(F)(F)F)cc2)cc1OC	–	Not Determined(Insoluble)	410	Toxic
150	O=C(Nc1ccccc1)N[C@@H](Cc1ccccc1)C(=O)N[C@H](/C=C/S(=O)(=O)c1ccccc1)CCCCNS(=O)(=O)c1cccc2ccccc12	–	Not Determined(Insoluble)	144	Toxic
710	O=C(N[C@@H](Cc1ccccc1)C(=O)N[C@H](/C=C/S(=O)(=O)c1ccccc1)CCCCNS(=O)(=O)c1cccc2ccccc12)c1ccncc1	–	–	–	–
240	O=C(N[C@@H](Cc1ccccc1)C(=O)N[C@H](/C=C/S(=O)(=O)c1ccccc1)CCCCNS(=O)(=O)c1cccc2ccccc12)c1ccc(C(F)(F)F)cc1	–	Not Determined(Insoluble)	242	Toxic
640	CCCCNC(=O)N[C@@H](Cc1ccccc1)C(=O)N[C@H](/C=C/S(=O)(=O)c1ccccc1)CCCCNS(=O)(=O)c1cccc2ccccc12	–	–	–	–
480	O=C(N[C@H](/C=C/S(=O)(=O)c1ccccc1)CCCCNS(=O)(=O)c1cccc2ccccc12)[C@H](Cc1ccccc1)NC(=S)Nc1ccccc1	–	–	–	–
